Assay results reported in ChEMBL document CHEMBL2203149, “Carvacrol decreases neuronal excitability by inhibition of voltage-gated sodium channels” (J Nat Prod, 2012).
pIC50: −log10 of the molar value. Calls of active or inactive are those of the source.

Key:
[1] = test system: Sciatic nerve; test: Reduction in peak-to-peak amplitude of compound action potential in Wistar rat sciatic nerve at 1 mM after 180 mins by electrophysiology; type: functional, tissue-based
Method in brief: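 Sciatic nerve from Wistar rats (200–300 g, both sexes) held in a moist chamber, with a 15–20 mm segment immersed in Locke's solution that carried the drug (DMSO ≤0.2% v/v). One end was stimulated and evoked CAPs were recorded 40–50 mm away. Exposure lasted 180 min and began after at least 30 min of stable amplitude. Read-out was peak-to-peak amplitude, at 18–22 °C, n = 5, followed by 180 min washout.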

[2] = test system: Sciatic nerve; test: Reduction in peak-to-peak amplitude of compound action potential in Wistar rat sciatic nerve at 1 mM after 180 mins and measured after 180 mins washout by electrophysiology; type: functional, tissue-based
Method in brief: (§1)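 Evoked compound action potentials in Wistar rat sciatic nerve, recorded 40–50 mm from the stimulating electrodes and sampled at 20 kHz. The segment was bathed in Locke's solution carrying the drug (0.03–1 mM) after at least 30 min of stable amplitude. Exposure lasted 180 min, then 180 min washout. Peak-to-peak amplitude, n = 5 per concentration; IC50 from a logistic fit at 180 min.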

[3] = test system: Sciatic nerve; test: Reduction in peak-to-peak amplitude of compound action potential in Wistar rat sciatic nerve at 0.3 mM after 180 mins by electrophysiology; type: functional, tissue-based; method in brief: as §1
[4] = test system: Sciatic nerve; test: Reduction in peak-to-peak amplitude of compound action potential in Wistar rat sciatic nerve after 180 mins by electrophysiology; type: functional, tissue-based; details: 3 h; method in brief: as §1
[5] = test system: Sciatic nerve; test: Inhibition of first component amplitude of compound action potential in Wistar rat Aalpha sciatic nerve after 180 mins by electrophysiology; type: functional, tissue-based; method in brief: as §1
[6] = test system: Sciatic nerve; test: Inhibition of second component amplitude of compound action potential in Wistar rat Abeta and Agamma sciatic nerve within 60 mins by electrophysiology; type: functional, tissue-based; method in brief: as §1
[7] = […] of Wistar rat sciatice nerve fiber excitability assessed as increase in rheobase at 0.6 mM (reference value: 3.30 +/- 0.06 V); type: functional
[8] = […] of Wistar rat sciatice nerve fiber excitability assessed as increase in chronaxy measured as time at 0.6 mM (reference value: 59.6 +/- 1.2 microsec); type: functional
[9] = Reduction in amplitude of compound action potential in bullfrog sciatic nerve at 0.5 mM after 15 mins by electrophysiology; type: functional, Rana catesbeiana; details: Aquarana catesbeiana, 0.25 h
[10] = Reduction in amplitude of compound action potential in frog sciatic nerve by electrophysiology; type: functional, tissue-based, Anura
[11] = Effect on action potential in Wistar rat DRG neuron assessed as amplitude reduction at 0.03 mM after 12 to 48 hrs by patch-clamp recordings (reference value: 79 +/- 1.3 mV); type: functional
[12] = Effect on action potential in Wistar rat DRG neuron assessed as amplitude reduction at 0.1 mM after 12 to 48 hrs by patch-clamp recordings (reference value: 79 +/- 1.3 mV); type: functional
[13] = Effect on action potential in Wistar rat DRG neuron assessed as amplitude reduction at 0.3 mM after 12 to 48 hrs by patch-clamp recordings (reference value: 79 +/- 1.3 mV); type: functional
[14] = Effect on action potential in Wistar rat DRG neuron assessed as amplitude reduction at 0.6 mM after 12 to 48 hrs by patch-clamp recordings (reference value: 79 +/- 1.3 mV); type: functional
[15] = Effect on action potential in Wistar rat DRG neuron assessed as amplitude reduction at 1 mM after 12 to 48 hrs by patch-clamp recordings (reference value: 79 +/- 1.3 mV); type: functional
[16] = Effect on action potential in Wistar rat DRG neuron assessed as amplitude reduction at 3 mM after 12 to 48 hrs by patch-clamp recordings (reference value: 79 +/- 1.3 mV); type: functional
[17] = Effect on action potential in Wistar rat DRG neuron assessed as resting potential at 0.03 mM after 12 to 48 hrs by patch-clamp recordings (reference value: -60 +/- 1.1 mV); type: functional
[18] = Effect on action potential in Wistar rat DRG neuron assessed as resting potential at 0.1 mM after 12 to 48 hrs by patch-clamp recordings (reference value: -60 +/- 1.1 mV); type: functional
[19] = Effect on action potential in Wistar rat DRG neuron assessed as resting potential at 0.3 mM after 12 to 48 hrs by patch-clamp recordings (reference value: -60 +/- 1.1 mV); type: functional
[20] = Effect on action potential in Wistar rat DRG neuron assessed as resting potential at 0.6 mM after 12 to 48 hrs by patch-clamp recordings (reference value: -60 +/- 1.1 mV); type: functional
[21] = Effect on action potential in Wistar rat DRG neuron assessed as resting potential at 1 mM after 12 to 48 hrs by patch-clamp recordings (reference value: -60 +/- 1.1 mV); type: functional
[22] = Effect on action potential in Wistar rat DRG neuron assessed as resting potential at 3 mM after 12 to 48 hrs by patch-clamp recordings (reference value: -60 +/- 1.1 mV); type: functional
[23] = Effect on action potential in Wistar rat DRG neuron assessed as input resistance at 0.03 mM after 12 to 48 hrs by patch-clamp recordings (reference value: 25.5 +/- 2.1 Momega); type: functional
[24] = Effect on action potential in Wistar rat DRG neuron assessed as input resistance at 0.1 mM after 12 to 48 hrs by patch-clamp recordings (reference value: 25.5 +/- 2.1 Momega); type: functional
[25] = Effect on action potential in Wistar rat DRG neuron assessed as input resistance at 0.3 mM after 12 to 48 hrs by patch-clamp recordings (reference value: 25.5 +/- 2.1 Momega); type: functional
[26] = Effect on action potential in Wistar rat DRG neuron assessed as input resistance at 0.6 mM after 12 to 48 hrs by patch-clamp recordings (reference value: 25.5 +/- 2.1 Momega); type: functional
[27] = Effect on action potential in Wistar rat DRG neuron assessed as input resistance at 1 mM after 12 to 48 hrs by patch-clamp recordings (reference value: 25.5 +/- 2.1 Momega); type: functional
[28] = Effect on action potential in Wistar rat DRG neuron assessed as input resistance at 3 mM after 12 to 48 hrs by patch-clamp recordings (reference value: 25.5 +/- 2.1 Momega); type: functional
[29] = Effect on action potential in Wistar rat DRG neuron assessed as maximum ascendant inclination at 0.03 mM after 12 to 48 hrs by patch-clamp recordings (reference value: 151.2 +/- 6.2 V/s); type: functional
[30] = Effect on action potential in Wistar rat DRG neuron assessed as maximum ascendant inclination at 0.1 mM after 12 to 48 hrs by patch-clamp recordings (reference value: 151.2 +/- 6.2 V/s); type: functional
[31] = Effect on action potential in Wistar rat DRG neuron assessed as maximum ascendant inclination at 0.3 mM after 12 to 48 hrs by patch-clamp recordings (reference value: 151.2 +/- 6.2 V/s); type: functional
[32] = Effect on action potential in Wistar rat DRG neuron assessed as maximum ascendant inclination at 0.6 mM after 12 to 48 hrs by patch-clamp recordings (reference value: 151.2 +/- 6.2 V/s); type: functional
[33] = Effect on action potential in Wistar rat DRG neuron assessed as maximum ascendant inclination at 1 mM after 12 to 48 hrs by patch-clamp recordings (reference value: 151.2 +/- 6.2 V/s); type: functional
[34] = Effect on action potential in Wistar rat DRG neuron assessed as maximum ascendant inclination at 3 mM after 12 to 48 hrs by patch-clamp recordings (reference value: 151.2 +/- 6.2 V/s); type: functional
[35] = Effect on action potential in Wistar rat DRG neuron assessed as maximum descendant inclination at 3 mM after 12 to 48 hrs by patch-clamp recordings (reference value: -104.7 +/- 3.6 V/s); type: functional
[36] = Effect on action potential in Wistar rat DRG neuron assessed as duration at half maximal amplitute at 0.03 mM after 12 to 48 hrs by patch-clamp recordings (reference value: 1.6 +/- 0.1 ms); type: functional
[37] = Effect on action potential in Wistar rat DRG neuron assessed as duration at half maximal amplitute at 0.1 mM after 12 to 48 hrs by patch-clamp recordings (reference value: 1.6 +/- 0.1 ms); type: functional
[38] = Effect on action potential in Wistar rat DRG neuron assessed as duration at half maximal amplitute at 0.3 mM after 12 to 48 hrs by patch-clamp recordings (reference value: 1.6 +/- 0.1 ms); type: functional
[39] = Effect on action potential in Wistar rat DRG neuron assessed as duration at half maximal amplitute at 0.6 mM after 12 to 48 hrs by patch-clamp recordings (reference value: 1.6 +/- 0.1 ms); type: functional
[40] = organism: Rattus norvegicus; test: Inhibition of voltage-gated sodium channel of Wistar rat dissociated DRG neuron assessed as inhibition of current induced of voltage-gated sodium current at -100 mV holding potential with 5 sec intervals at 3 mM after 120 secs by patch-clamp recordings
Method in brief: (§2)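 Wistar rat DRG neurons dissociated with 1 mg/mL collagenase I (75 min) and 2.5 mg/mL trypsin (15 min) at 37 °C, plated on poly-D-lysine and used 12–48 h later. Whole-cell voltage clamp used 100 ms steps to 0 mV from −100 mV every 5 s, at room temperature. External solution: 20 mM NaCl with TEA, Cs and Cd, pH 7.4. Internal solution: CsCl, pH 7.2. Drug 0.01–10 mM, n = 50 cells, logistic fit.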

[41] = Inhibition of voltage-gated sodium channel of Wistar rat dissociated DRG neuron assessed as inhibition of current induced of voltage-gated sodium current at -100 mV holding potential with 5 sec intervals by patch-clamp recordings; method in brief: as §2
[42] = Blockade of action potential in Wistar rat DRG neuron after 12 to 48 hrs by intracellular recordings
[43] = Effect on action potential in Wistar rat DRG neuron assessed as maximum descendant inclination at 1 mM by intracellular recording (reference value: -104.7 +/- 3.6 V/s)
[44] = Effect on action potential in Wistar rat DRG neuron assessed as duration at half maximal amplitute at 1 mM by intracellular recording (reference value: 1.6 +/- 0.1 ms)
[45] = Effect on action potential in Wistar rat DRG neuron assessed as duration at half maximal amplitute at 3 mM by intracellular recording (reference value: 1.6 +/- 0.1 ms)
[46] = Effect on action potential in Wistar rat DRG neuron assessed as maximum descendant inclination at 0.1 mM by intracellular recording (reference value: -104.7 +/- 3.6 V/s)
[47] = Effect on action potential in Wistar rat DRG neuron assessed as maximum descendant inclination at 0.3 mM by intracellular recording (reference value: -104.7 +/- 3.6 V/s)
[48] = Effect on action potential in Wistar rat DRG neuron assessed as maximum descendant inclination at 0.6 mM by intracellular recording (reference value: -104.7 +/- 3.6 V/s)
[49] = Effect on action potential in Wistar rat DRG neuron assessed as maximum descendant inclination at 0.03 mM by intracellular recording (reference value: -104.7 +/- 3.6 V/s)
[50] = Effect on action potential in Wistar rat DRG neuron assessed as elevation in current threshold levels at 0.03 to 3 mM after 12 to 48 hrs by intracellular recordings relative to control
[51] = organism: Rattus norvegicus; test: Inhibition of voltage-gated sodium channel of […] rat dissociated DRG neuron assessed as inhibition of current induced of voltage-gated sodium current at holding potential by patch-clamp recordings; details: concentration not given here

Cc1ccc(C(C)C)cc1O [CARVACROL]
inhibition [1]: Active | inhibition [2]: inactive | inhibition [3]: inactive | pIC50 [4]: 3.30 | inhibition [5]: Active | inhibition [6]: Active | Activity [7]: 4.16 V | Time [8]: 75 microsec | inhibition at 500 µM [9]: 50% | pIC50 [10]: 3.30 | Activity [11]: 77 mV | Activity [12]: 53.9 mV | Activity [13]: 43.9 mV | Activity [14]: 32.1 mV | Activity [15]: 4.2 mV | Activity [16]: 0 mV | Activity [17]: -62.6 mV | Activity [18]: -60.2 mV | Activity [19]: -59.7 mV | Activity [20]: -60.2 mV | Activity [21]: -60.2 mV | Activity [22]: -57.5 mV | Activity [23]: 29.3 MΩ | Activity [24]: 26.7 MΩ | Activity [25]: 27.1 MΩ | Activity [26]: 23.3 MΩ | Activity [27]: 26.3 MΩ | Activity [28]: 20.8 MΩ | Activity [29]: 128.6 V/s | Activity [30]: 94.8 V/s | Activity [31]: 84.4 V/s | Activity [32]: 56.5 V/s | Activity [33]: 4.4 V/s | Activity [34]: 0 V/s | Activity [35]: 0 V/s | Time [36]: 1.6 ms | Time [37]: 1.5 ms | Time [38]: 0.9 ms | Time [39]: 0.6 ms | inhibition [40]: Active | pIC50 [41]: 3.43 | pIC50 [42]: 3.44 | Activity [43]: -4.5 V/s | Time [44]: 0.2 ms | Time [45]: 0 ms | Activity [46]: -78.9 V/s | Activity [47]: -62.7 V/s | Activity [48]: -48 V/s | Activity [49]: -102.2 V/s | Activity [50]: 62.4% | inhibition [51]: 70%

CCN(CC)CC(=O)Nc1c(C)cccc1C [LIDOCAINE]
inhibition at 500 µM [9]: 46% | pIC50 [10]: 3.13
